Source: ChEMBL document CHEMBL1142125, “Bioactive lignans from Peperomia duclouxii” (J Nat Prod, 2007)
Values after ≈ are worked out from the molar mass of the structure shown.

What was measured:
[1] = test system: WI-38; assay: Growth inhibition of human WI38 cells; type: functional, cell-based
In short: (§1)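 Growth inhibition assays. WI-38 cells were kept in Eagle's MEM and VA-13 cells in RITC 80-7, both with 10% (v/v) FBS and 80 µg/mL kanamycin. HepG2 cells were kept in D-MEM with 10% (v/v) FBS and 80 µg/mL kanamycin. IC50 is the concentration giving 50% growth inhibition.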

[2] = test system: WI-38 VA13; assay: Growth inhibition of human VA13 cells; type: functional, cell-based; in short: as §1
[3] = test system: HepG2; assay: Growth inhibition of human HepG2 cells; type: functional, cell-based; in short: as §1
[4] = test system: A549; assay: Inhibition of IL-1-alpha-induced ICAM1 in human A549 cells; type: functional, cell-based
In short: (§2)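 ICAM-1 induction assay. Human A549 cells were grown in RPMI 1640 with heat-inactivated 10% FBS, penicillin G and streptomycin. Cells were stimulated with recombinant IL-1α or TNF-α. Cell-surface ICAM-1 was detected with mouse anti-human ICAM-1 antibody C167 plus a peroxidase-conjugated goat anti-mouse IgG, and an IC50 was derived.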

[5] = test system: A549; assay: Inhibition of TNF-alpha-induced ICAM1 in human A549 cells; type: functional, cell-based; in short: as §2
[6] = test system: A549; assay: Cytotoxicity against human A549 cells by MTT assay; type: cell-based
In short: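 Cell viability was measured by MTT assay in human A549 cells grown in RPMI 1640 with heat-inactivated 10% FBS, penicillin G and streptomycin. This was done alongside the IL-1α/TNF-α-stimulated ICAM-1 induction assay, and an IC50 was derived.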

[7] = Effect on calcein accumulation in human multidrug-resistant 2780AD cells at 0.25 ug/mL relative to control; type: functional, A2780 ADR
In short: (§3)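 Calcein accumulation assay. Multidrug-resistant human ovarian cancer 2780AD (AD10) cells were grown in RPMI-1640 with 10% (v/v) FBS and 80 µg/mL kanamycin. Calcein formed from calcein AM by endogenous esterase served as the efflux probe. Cells were tested at 0.25, 2.5 and 25 µg/mL. Read-out was fluorescence per well, as the mean of triplicates, expressed relative to the untreated control or to the verapamil positive control.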

[8] = Effect on calcein accumulation in human multidrug-resistant 2780AD cells at 2.5 ug/mL relative to control; type: functional, A2780 ADR; in short: as §3
[9] = Effect on calcein accumulation in human multidrug-resistant 2780AD cells at 25 ug/mL relative to control; type: functional, A2780 ADR; in short: as §3
[10] = Effect on calcein accumulation in human multidrug-resistant 2780AD cells at 0.25 ug/mL relative to verapamil; type: functional, A2780 ADR; in short: as §3
[11] = Effect on calcein accumulation in human multidrug-resistant 2780AD cells at 2.5 ug/mL relative to verapamil; type: functional, A2780 ADR; in short: as §3
[12] = Effect on calcein accumulation in human multidrug-resistant 2780AD cells at 25 ug/mL relative to verapamil; type: functional, A2780 ADR; in short: as §3

SMILES: COc1cc([C@H]2OC[C@@H]3C(c4cc(OC)c(O)c(OC)c4)OC[C@H]23)ccc1O (some centres not stated) [MEDIORESINOL]
- IC50 [1]: 76.9 µg/mL (≈ 198 µM)
- IC50 [2]: > 100 µg/mL
- IC50 [3]: 84.7 µg/mL (≈ 218 µM)

SMILES: COc1cccc2c1C(=O)c1c(O)c3c(c(O)c1C2=O)C[C@@](O)(C(=O)CO)C[C@@H]3O[C@H]1C[C@H](N)[C@H](O)[C@H](C)O1 [DOXORUBICIN]
- IC50 [1]: 0.76 µg/mL (≈ 1.4 µM)
- IC50 [2]: 0.08 µg/mL (≈ 0.147 µM)
- IC50 [3]: 0.48 µg/mL (≈ 0.883 µM)

SMILES: COc1cc(C[C@H]2CO[C@H](c3cc(OC)c4c(c3)OCO4)[C@H]2CO)cc2c1OCO2
- IC50 [1]: 74.3 µg/mL (≈ 178 µM)
- IC50 [2]: 99.1 µg/mL (≈ 238 µM)
- IC50 [3]: 72 µg/mL (≈ 173 µM)

SMILES: COc1cc([C@@H]2c3c(cc4c(c3OC)OCO4)C[C@H](COC(C)=O)[C@@H]2COC(C)=O)cc(OC)c1O
- IC50 [1]: 41.3 µg/mL (≈ 82.2 µM)
- IC50 [2]: 62.4 µg/mL (≈ 124 µM)
- IC50 [3]: 74.4 µg/mL (≈ 148 µM)
- IC50 [4]: 107 µM
- IC50 [5]: 13.4 µM
- IC50 [6]: > 316 µM

SMILES: CC(=O)O[C@H]1C(=O)[C@@]2(C)[C@H]([C@H](OC(=O)c3ccccc3)[C@]3(O)C[C@H](OC(=O)[C@H](O)[C@@H](NC(=O)c4ccccc4)c4ccccc4)C(C)=C1C3(C)C)[C@]1(OC(C)=O)CO[C@@H]1C[C@@H]2O [PACLITAXEL]
- IC50 [1]: 0.02 µg/mL (≈ 0.0234 µM)
- IC50 [2]: 0.01 µg/mL (≈ 0.0117 µM)
- IC50 [3]: 0.05 µg/mL (≈ 0.0586 µM)

SMILES: COc1ccc(CCN(C)CCCC(C#N)(c2ccc(OC)c(OC)c2)C(C)C)cc1OC (configuration not stated) [VERAPAMIL]
- Activity [7]: 99%
- Activity [8]: 114%
- Activity [9]: 145%
- Activity [10]: 100%
- Activity [11]: 100%
- Activity [12]: 100%

SMILES: COc1cc([C@@H]2OC[C@@H]3[C@H]2CO[C@H]3c2cc(OC)c3c(c2)OCO3)cc(O)c1O
- IC50 [1]: 49.8 µg/mL (≈ 124 µM)
- IC50 [2]: 5.3 µg/mL (≈ 13.2 µM)
- IC50 [3]: 13.2 µg/mL (≈ 32.8 µM)
- Activity [7]: 101%
- Activity [8]: 105%
- Activity [9]: 169%
- Activity [10]: 103%
- Activity [11]: 92%
- Activity [12]: 117%

SMILES: COc1cc([C@H]2OC[C@H]3[C@@H]2CO[C@@H]3c2ccc3c(c2)OCO3)cc(OC)c1O
- IC50 [1]: > 100 µg/mL
- IC50 [2]: > 100 µg/mL
- IC50 [3]: > 100 µg/mL

SMILES: COc1cc([C@@H]2OC[C@@H]3[C@H]2CO[C@H]3c2cc(OC)c3c(c2)OCO3)cc(OC)c1O
- IC50 [1]: 96.6 µg/mL (≈ 232 µM)
- IC50 [2]: > 100 µg/mL
- IC50 [3]: > 100 µg/mL

SMILES: COc1cc([C@H]2OC[C@@H]3C(=O)OC[C@@H]32)cc(OC)c1OC [ZHEPIRESINOL]
- IC50 [1]: 57.7 µg/mL (≈ 196 µM)
- IC50 [2]: 50.7 µg/mL (≈ 172 µM)
- IC50 [3]: 60.2 µg/mL (≈ 205 µM)
